Twelve molecules from ChEMBL document CHEMBL1772996, “Bioactive constituents from the roots of Panax japonicus var. major and development of a LC-MS/MS method for distinguishing between natural and artifactual compounds” (J Nat Prod, 2011) can be followed below.

Test [1] concerns HCT-8. Description: Cytotoxicity against human HCT8 cells assessed as growth inhibition after 3 days by sulforhodamine B assay. The test is classed as functional, cell-based.
In test [2] the test system is KB. Kind of test: Cytotoxicity against human KB cells assessed as growth inhibition after 3 days by sulforhodamine B assay. The test is classed as functional. For orientation: The SRB assay estimates cell density from bound dye.
In test [3] the test system is Neutrophil. Description: Inhibition of fMLP/CB-stimulated superoxide anion generation in human neutrophils at 30 uM relative to control. The test is classed as functional. An outline of the steps:
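Neutrophils isolated by dextran sedimentation, Ficoll Hypaque and hypotonic lysis, kept in Ca2+-free HBSS pH 7.4 at 4 °C. Given 0.5 mg/mL ferricytochrome c and 1 mM Ca2+, equilibrated 37 °C 2 min, compound 5 min. CB 1 μg/mL for 3 min, then 100 nM fMLP for 10 min. SOD-inhibitable ferricytochrome c reduction followed at 550 nm with stirring; mean ± S.E.M., n = 3–4.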

The subject of test [4] is DU-145. Kind of test: Cytotoxicity against human DU145 cells assessed as growth inhibition after 3 days by sulforhodamine B assay. The test is classed as functional.
For test [5], the system named is A549. Description: Cytotoxicity against human A549 cells assessed as growth inhibition after 3 days by sulforhodamine B assay. The test is classed as functional, cell-based.
The subject of test [6] is Neutrophil. Kind of test: Inhibition of fMLP/CB-activated human neutrophil degranulation assessed as inhibition of elastase release at 30 uM using MeO-Suc-Ala-Ala-Pro-Val-p-nitroanilide as a substrate after 5 mins relative to control. The test is classed as functional. The procedure, abridged:
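Isolated human neutrophils (dextran sedimentation, Ficoll Hypaque, hypotonic erythrocyte lysis; >98% viable by trypan blue) at 5×10^5/mL in Ca2+-free HBSS pH 7.4 with 100 μM MeO-Suc-Ala-Ala-Pro-Val-p-nitroanilide. Equilibrated 37 °C 2 min, compound 5 min, then activated with 100 nM fMLP plus 0.5 μg/mL CB. A405 monitored continuously. Expressed as % of initial elastase release rate in drug-free fMLP/CB control; mean ± S.E.M., n = 3–4.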

The structures appear in SMILES notation. Values after ≈ are worked out from the molar mass of the structure shown. Active and inactive are the calls of the source. The rule behind the calls is not given here.

Take `CC(C)=CCC[C@](C)(O[C@@H]1O[C@H](CO)[C@@H](O)[C@H](O)[C@H]1O)[C@H]1CC[C@]2(C)[C@@H]1[C@H](O)C[C@@H]1[C@@]3(C)CC[C@H](O[C@@H]4O[C@H](CO)[C@@H](O)[C@H](O)[C@H]4O[C@@H]4O[C@H](CO)[C@@H](O)[C@H](O)[C@H]4O)C(C)(C)[C@@H]3CC[C@]12C` [GINSENOSIDE RD]: the “growth inhibition (GI)” value in test [1], in test [2], in test [4] and in test [5] was “inactive” throughout. For the same molecule, the results for the inhibition at 30 µM in test [3] and in test [6] were -3.54% and 2.88%, respectively.

As to `CC(C)=CCC[C@](C)(O[C@@H]1O[C@H](CO[C@@H]2O[C@H](CO)[C@@H](O)[C@H](O)[C@H]2O)[C@@H](O)[C@H](O)[C@H]1O)[C@H]1CC[C@]2(C)[C@@H]1[C@H](O)C[C@@H]1[C@@]3(C)CC[C@H](O[C@@H]4O[C@H](CO)[C@@H](O)[C@H](O)[C@H]4O[C@@H]4O[C@H](CO)[C@@H](O)[C@H](O)[C@H]4O)C(C)(C)[C@@H]3CC[C@]12C` [GINSENOSIDE RB1], the “growth inhibition (GI)” value in test [1], in test [2], in test [4] and in test [5] was “inactive” each time. In addition, the inhibition (in general, the drop in the measured response relative to a control, in per cent) at 30 µM in test [3] worked out at 10.8%; in test [6], 7.36%.

As for `CC1(C)CC[C@]2(C(=O)O[C@@H]3O[C@H](CO)[C@@H](O)[C@H](O)[C@H]3O)CC[C@]3(C)C(=CC[C@@H]4[C@@]5(C)CC[C@H](O[C@@H]6O[C@H](C(=O)O)[C@@H](O[C@H]7O[C@@H](CO)[C@H](O)[C@H]7O)[C@H](O[C@@H]7O[C@H](CO)[C@@H](O)[C@H](O)[C@H]7O)[C@H]6O)C(C)(C)[C@@H]5CC[C@]43C)[C@@H]2C1` [STIPULEANOSIDE R2], the “growth inhibition (GI)” value in test [1], in test [2], in test [4] and in test [5] was “inactive” in each case. For the same molecule, the results for the inhibition at 30 µM in test [3] and in test [6] were 0.78% and 23.7%, respectively.

Take `CC(C)=CC/C=C(\C)[C@H]1CC[C@]2(C)[C@@H]1[C@H](O)C[C@@H]1[C@@]3(C)CC[C@H](O[C@@H]4O[C@H](CO)[C@@H](O)[C@H](O)[C@H]4O[C@@H]4O[C@H](CO)[C@@H](O)[C@H](O)[C@H]4O)C(C)(C)[C@@H]3CC[C@]12C`: the “growth inhibition (GI)” value in test [1], in test [2], in test [4] and in test [5] was “inactive” each time.

On to `CC1(C)CC[C@]2(C(=O)O[C@@H]3O[C@H](CO)[C@@H](O)[C@H](O)[C@H]3O)CC[C@]3(C)C(=CC[C@@H]4[C@@]5(C)CC[C@H](O[C@@H]6O[C@H](C(=O)O)[C@@H](O[C@@H]7O[C@@H](CO)[C@H](O)[C@H]7O)[C@H](O)[C@H]6O)C(C)(C)[C@@H]5CC[C@]43C)[C@@H]2C1`, for which the “growth inhibition (GI)” value in test [1], in test [2], in test [4] and in test [5] was “inactive” throughout. Besides, the results for the inhibition at 30 µM in test [3] and in test [6] were 14.6% and 27.6%, respectively.

On to `CC[C@H](CC[C@@H](C)[C@H]1CC[C@H]2[C@@H]3CC=C4C[C@@H](O[C@@H]5O[C@H](CO)[C@@H](O)[C@H](O)[C@H]5O)CC[C@]4(C)[C@H]3CC[C@]12C)C(C)C` [SITOGLUSIDE], for which the “growth inhibition (GI)” value in test [1], in test [2], in test [4] and in test [5] was “inactive” in each case. The figures for the inhibition at 30 µM in test [3] and in test [6] were 7.45% and 21.7%, respectively.

Take `C/C(=C/CC[C@](C)(O)[C@H]1CC[C@]2(C)[C@@H]1[C@H](O)C[C@@H]1[C@@]3(C)CC[C@H](O)C(C)(C)[C@@H]3[C@@H](O[C@@H]3O[C@H](CO)[C@@H](O)[C@H](O)[C@H]3O[C@@H]3O[C@H](CO)[C@@H](O)[C@H](O)[C@H]3O)C[C@]12C)CO` [PANAJAPONOL A]: the “growth inhibition (GI)” value in test [1] and in test [5] was “Active” in each case. Moreover, the GI50 (in general, the concentration that inhibits growth by half) in test [2] (72 h) worked out at 6.3 µg/mL (≈ 7.71 µM); in test [4] (DU-145, 72 h) it was 7.3 µg/mL (≈ 8.93 µM). Besides, the inhibition at 30 µM was determined as 20.3% in test [3] and 42% in test [6].

Regarding `CC(C)=CCC[C@@](C)(O)[C@H]1CC[C@]2(C)[C@@H]1[C@H](O)C[C@@H]1[C@@]3(C)CC[C@H](O[C@@H]4O[C@H](CO)[C@@H](O)[C@H](O)[C@H]4O[C@@H]4O[C@H](CO)[C@@H](O)[C@H](O)[C@H]4O)C(C)(C)[C@@H]3CC[C@]12C`, the “growth inhibition (GI)” value in test [1], in test [2], in test [4] and in test [5] was “inactive” in each case.

In the case of `CC(C)(O)[C@@H]1CC[C@@](C)([C@H]2CC[C@]3(C)[C@@H]2[C@H](O)C[C@@H]2[C@@]4(C)CC[C@H](O)C(C)(C)[C@@H]4[C@@H](O[C@@H]4O[C@H](CO)[C@@H](O)[C@H](O)[C@H]4O[C@@H]4O[C@H](CO)[C@@H](O)[C@H](O)[C@H]4O)C[C@]23C)O1`, the “growth inhibition (GI)” value in test [1], in test [2], in test [4] and in test [5] was “inactive” each time. Moreover, the inhibition at 30 µM in test [3] is 7.4%; in test [6] it was -4.95%.

As to `CC(C)=CCC[C@](C)(O)[C@H]1CC[C@]2(C)[C@@H]1[C@H](O)C[C@@H]1[C@@]3(C)CC[C@H](O)C(C)(C)[C@@H]3[C@@H](O[C@@H]3O[C@H](CO)[C@@H](O)[C@H](O)[C@H]3O[C@@H]3O[C@H](CO)[C@@H](O)[C@H](O)[C@H]3O)C[C@]12C` [GINSENOSIDE RF], the “growth inhibition (GI)” value in test [1], in test [2], in test [4] and in test [5] was “inactive” in each case. Moreover, the inhibition at 30 µM in test [3] came out at 8.94%; in test [6], 29.5%.

`CC(C)=CCC[C@](C)(O[C@@H]1O[C@H](CO)[C@@H](O)[C@H](O)[C@H]1O)[C@H]1CC[C@]2(C)[C@@H]1[C@H](O)C[C@@H]1[C@@]3(C)CC[C@H](O)C(C)(C)[C@@H]3[C@@H](O[C@@H]3O[C@H](CO)[C@@H](O)[C@H](O)[C@H]3O)C[C@]12C` [GINSENOSIDE RG1]: the “growth inhibition (GI)” value in test [1], in test [2], in test [4] and in test [5] was “inactive” throughout. Also, the inhibition at 30 µM in test [3] turned out to be 14.1%; in test [6] it was 19%.

As for `CC(C)=CCC[C@](C)(O)[C@H]1CC[C@]2(C)[C@@H]1[C@H](O)C[C@@H]1[C@@]3(C)CC[C@H](O[C@@H]4O[C@H](CO)[C@@H](O)[C@H](O)[C@H]4O[C@@H]4O[C@H](CO)[C@@H](O)[C@H](O)[C@H]4O)C(C)(C)[C@@H]3CC[C@]12C`, the “growth inhibition (GI)” value in test [1], in test [2], in test [4] and in test [5] was “inactive” throughout.
